Legend:
Nucleic Acid = test: Percent of cellular protein-DNA complex formation at concentration of 20 uM; format: functional; settings: Homo sapiens
KB = test: Cytotoxicity against KB-ATCC cell lines after a 3-day incubation; format: functional; settings: Homo sapiens, 72 h, read-out: ID50 (the source's name)
How it was run: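 KB-ATCC cells were incubated with compound for 3 days. The read-out was cell number, and ID50 was taken as the concentration giving a 50% reduction.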

[1] = molecular target: DNA topoisomerase II (Homo sapiens) (UniProt P11388+Q02880); test: Inhibition of human DNA topoisomerase II activity; format: protein assay
How it was run: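 Each compound was tested in triplicate at 5, 10, 25, 50 and 100 µM. ID50 was set from the degree of inhibition seen at these concentrations.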

In the case of COc1cc([C@@H]2c3cc4c(cc3[C@@H](O[C@@H]3O[C@@H]5CO[C@@H](C)O[C@H]5[C@H](O)[C@H]3O)[C@H]3COC(=O)[C@H]23)OCO4)cc(OC)c1O [ETOPOSIDE], the Complex formation (Nucleic Acid) is reported as 100% and the IC50 (KB) is reported as 0.2 µM.

Work on COc1cc([C@@H]2c3cc4c(cc3[C@@H](Nc3ccccc3)[C@H]3COC[C@H]23)OCO4)cc(OC)c1O yielded a Complex formation (Nucleic Acid) of 139%, an IC50 (KB) of 2.6 µM and an ID50 [1] of 50 µM.

In the case of COc1cc([C@@H]2c3cc4c(cc3[C@@H](Nc3ccc(F)cc3)[C@H]3COC[C@H]23)OCO4)cc(OC)c1O, the Complex formation (Nucleic Acid) is reported as 125%, the IC50 (KB) is reported as 4.1 µM and the ID50 [1] is reported as 50 µM.

For COc1cc([C@@H]2c3cc4c(cc3[C@@H](Nc3ccc(F)cc3)[C@H]3COC(=O)[C@H]23)OCO4)cc(OC)c1O, the Complex formation (Nucleic Acid) was 213% and the IC50 (KB) was 0.24 µM.

For COc1cc([C@@H]2c3cc4c(cc3[C@@H](Nc3ccc(F)cc3)[C@H]3CO[C@@H](O)[C@H]23)OCO4)cc(OC)c1O, the Complex formation (Nucleic Acid) was 87%, the IC50 (KB) was 2.2 µM and the ID50 [1] was 50 µM.

For COc1cc([C@@H]2c3cc4c(cc3[C@@H](Nc3ccc(F)cc3)[C@H]3CO[C@@H](OC)[C@H]23)OCO4)cc(OC)c1O, the Complex formation (Nucleic Acid) was 66%, the IC50 (KB) was 5.5 µM and the ID50 [1] was over 100 µM.

COc1cc([C@@H]2c3cc4c(cc3[C@@H](Nc3ccccc3)[C@H]3CO[C@@H](OC)[C@H]23)OCO4)cc(OC)c1O was tested, and the Complex formation (Nucleic Acid) was 96%, the IC50 (KB) was 5.5 µM and the ID50 [1] was 100 µM.

— ChEMBL document CHEMBL1127855, “Antitumor agents. 144. New gamma-lactone ring-modified arylamino etoposide analogs as inhibitors of human DNA topoisomerase II” (1994)
